Results from different studies.
Each line is one published result; the experiments were not run side by side.
Target: Rho-associated protein kinase 1 (ROCK1, Homo sapiens, UniProt Q13464)

SMILES | read-out | mode | technique | tested at | endpoint | result
N#CC1(c2ccccn2)CCN(Cc2cc(C(=O)O)c(=O)n3ccccc23)CC1 | cell-free assay | – | competition with immobilised ligand | 1 µM | remaining binding | 86%
CC(C)(C)c1cc(C=C(C#N)C#N)cc(Br)c1O | enzyme activity | inhibitor | – | 0.5 µM | remaining activity | 82.9%
C#Cc1n[nH]c2c(-c3cn([C@@H](C)c4ccccn4)c(=O)[nH]c3=O)cc(F)cc12 | enzyme activity | inhibitor | – | 0.1 µM | inhibition | 6.5%
COc1ncccc1-c1cnn2ccc(N3CCN(C(=O)OC(C)C)CC3)nc12 | binding | – | competition with immobilised ligand | 1 µM | remaining binding | 95%
Nc1ncc(-c2nc(N3CCOCC3)nc(N3CCOCC3)n2)c(C(F)F)n1 | binding | – | competition with immobilised ligand | 10 µM | remaining binding | 99%
Cn1cncc1[C@](O)(COc1ccc(C#N)cc1-c1ccc(OC(F)(F)F)cc1)c1ccc(C#N)cc1 | cell-free assay | – | competition with immobilised ligand | 1 µM | remaining binding | 100%
Cn1cc(-c2cccc(N3CCc4c(sc5c4CC(C)(C)C5)C3=O)c2CO)cc(Nc2ccncn2)c1=O | enzyme activity | inhibitor | – | 1 µM | inhibition | 1%
COc1cc(Nc2ncc(F)c(Nc3ccc4c(n3)NC(=O)C(C)(C)O4)n2)cc(OC)c1OC | binding | – | – | 10 µM | inhibition | 86%
O=c1[nH]c2ccccc2n1C1CCN(Cc2ccc(-c3[nH]c4cc5ncnc5cc4nc3-c3ccccc3)cc2)CC1 | cell-free assay | – | – | 0.5 µM | remaining signal | 101%
Cn1cc(-c2cc(F)cc(N3CCn4c(cc5c4CCCC5)C3=O)c2CO)cc(Nc2ccc(N3CCN(C4COC4)CC3)cn2)c1=O | enzyme activity | inhibitor | – | 0.1 µM | inhibition | 0%
